Published values pooled from the literature.
Each line is one published result; the experiments were not run side by side.

| Structure (SMILES) | organism | assay | system | setting | quantity | result |
| --- | --- | --- | --- | --- | --- | --- |
| CC(=O)C1=C(C)N2NC(c3ccccc3O)N(C(Cc3c[nH]c4ccccc34)C(=O)O)C2=NC1c1ccc(Cl)cc1 (stereo not drawn) | Streptococcus pyogenes | microbial growth | ATCC19615 | 10 µg/mL, 24 h | inhibition zone | 18 mm |
| O=C1NC(=S)N/C1=C\c1ccc(-c2ccc(N(c3ccccc3)c3ccccc3)cc2)c2ccccc12 | Streptococcus pyogenes | microbial growth, broth dilution | ATCC19615 |  | MIC | > 1000 µg/mL |
| O=C1C(=Cc2ccccc2)Oc2ccccc21 | Streptococcus mutans | microbial growth | UA159 | 50 µM | inhibition | 80% |
| CCCCC(=O)N1C(=O)/C(=C(/C)O)C(=O)C1CC(C)C (stereo not drawn) | Stenotrophomonas maltophilia | microbial growth | ATCC13637 |  | MIC | > 200 µg/mL |
| O=C(Nc1ccccc1-c1ccc(F)c(F)c1)c1nccnc1C(F)(F)F | Diaporthe citri | microbial growth |  |  | EC50 | > 100 µg/mL |
| Clc1cccc(-c2c(-c3ccccn3)nc3n2CCC3)c1 | Leishmania infantum | parasite growth |  | 5 days, intracellular, amastigote | EC50 | 0.794 µM |
| CC(C(=O)O)N1C2=NC(c3ccc(Cl)cc3)C3=C(OC(C)(C)OC3=O)N2NC1(C)c1ccccc1O (stereo not drawn) | Streptococcus pyogenes | microbial growth | ATCC19615 | 10 µg/mL, 24 h | inhibition zone | 8 mm |
| CCCCCCC/C=C/C(=O)N1C(=O)/C(=C(/C)O)C(=O)C1Cc1ccc(OC(C)(C)C)cc1 (stereo not drawn) | Stenotrophomonas maltophilia | microbial growth | ATCC13637 |  | MIC | > 200 µg/mL |
| Fc1ccc(NCc2c(-c3ccccn3)nc3ccccn23)cc1 | Leishmania infantum | parasite growth |  | intracellular, amastigote | IC50 | > 64 µM |
| O=C(O)CN1C(=O)/C(=C/c2c3ccccc3c(-c3ccc(N(c4ccccc4)c4ccccc4)cc3)c3ccccc23)SC1=S | Streptococcus pyogenes | microbial growth, broth dilution | ATCC19615 |  | MIC | > 1000 µg/mL |
| CCOC(=O)C1=C(C)N2NC(c3ccccc3O)N(C(Cc3c[nH]c4ccccc34)C(=O)O)C2=NC1c1ccc(Cl)cc1 (stereo not drawn) | Streptococcus pyogenes | microbial growth | ATCC19615 | 10 µg/mL, 24 h | inhibition zone | 18 mm |
| O=C(N[C@@H](Cc1ccccc1)C(=O)c1cn(COCc2ccccc2)nn1)[C@H](Cc1ccccc1)NC(=O)N1CCOCC1 | Leishmania infantum | parasite growth |  | intracellular, amastigote | IC50 | > 64 µM |
| O=C(O)CN1C(=O)/C(=C/c2ccc(-c3ccc(N(c4ccccc4)c4ccccc4)cc3)c3ccccc23)NC1=S | Streptococcus pyogenes | microbial growth, broth dilution | ATCC19615 |  | MIC | > 1000 µg/mL |
| CCCCCCC/C=C/C(=O)N1C(=O)/C(=C(\O)c2ccccc2)C(=O)C1CC(C)C (stereo not drawn) | Stenotrophomonas maltophilia | microbial growth | ATCC13637 |  | MIC | > 200 µg/mL |
| CCCCCCCCCCCCCCCCC#CC(=O)O | Leishmania infantum | parasite growth | mouse Splenocyte | 72 h, intracellular, amastigote | IC50 | 11.7 µM |
| CS(=O)(=O)c1ccc(-c2c(-c3ccccn3)nc3n2CCC3)cc1 | Leishmania infantum | parasite growth |  | intracellular, amastigote | IC50 | > 64 µM |
| O=C1NC(=S)N/C1=C\c1ccc(-c2ccc(N(c3ccccc3)c3ccccc3)cc2)cc1 | Streptococcus mutans | microbial growth, broth dilution | ATCC25175 |  | MIC | > 1000 µg/mL |
| Fc1ccc(Nc2c(-c3ccccn3)nc3ccccn23)cc1 | Leishmania infantum | parasite growth |  | intracellular, amastigote | IC50 | 8.11 µM |

| Structure (SMILES) | organism | assay | system | setting | quantity | result |
| --- | --- | --- | --- | --- | --- | --- |
| O=C(N[C@@H](Cc1ccccc1)C(=O)c1noc(-c2ccccc2)n1)[C@H](Cc1ccccc1)NC(=O)N1CCOCC1 | Leishmania infantum | parasite growth |  | intracellular, amastigote | IC50 | > 64 µM |
| N#Cc1c(-c2ccc(Cl)cc2)nc2n(c1=O)NC(c1ccccc1O)N2C(Cc1c[nH]c2ccccc12)C(=O)O (stereo not drawn) | Streptococcus pyogenes | microbial growth | ATCC19615 | 15 µg/mL, 24 h | inhibition zone | 34 mm |
| CN(c1ccc(F)cc1)c1c(-c2ccccn2)nc2ccccn12 | Leishmania infantum | parasite growth |  | 5 days, intracellular, amastigote | EC50 | 1 µM |
| O=C(O)CN1C(=O)/C(=C/c2c3ccccc3c(-c3ccc(N(c4ccccc4)c4ccccc4)cc3)c3ccccc23)NC1=S | Streptococcus mutans | microbial growth, broth dilution | ATCC25175 |  | MIC | > 1000 µg/mL |
| CN[C@H](CC(C)C)C(=O)N[C@H]1C(=O)N[C@@H](CC(N)=O)C(=O)N[C@H]2C(=O)N[C@H]3C(=O)N[C@H](C(=O)N[C@H](C(=O)O)c4cc(O)cc(O)c4-c4cc3ccc4O)[C@H](O)c3ccc(c(Cl)c3)Oc3cc2cc(c3O[C@@H]2O[C@H](CO)[C@@H](O)[C@H](O)[C@H]2O[C@H]2C[C@](C)(N)[C@H](O)[C@H](C)O2)Oc2ccc(cc2Cl)[C@H]1O | Streptococcus pyogenes | microbial killing |  |  | MBC | > 32 µg/mL |
| COc1ccc(-c2c(-c3ccccn3)nc3n2CCC3)cc1OC | Leishmania infantum | parasite growth |  | 5 days, intracellular, amastigote | EC50 | 2 µM |
| O=C(N[C@H](CCc1ccccc1)C(=O)c1cc(Cc2ccccc2)on1)[C@H](Cc1ccccc1)NC(=O)N1CCOCC1 | Leishmania infantum | parasite growth |  | intracellular, amastigote | IC50 | > 64 µM |
| O=C1NC(=S)S/C1=C\c1ccc(-c2ccc(N(c3ccccc3)c3ccccc3)cc2)cc1 | Streptococcus mutans | microbial killing, broth dilution | ATCC25175 |  | MBC | > 1000 µg/mL |
| C[Si](C)(C)c1cc(C(=O)[C@H](Cc2ccccc2)NC(=O)[C@H](Cc2ccccc2)NC(=O)N2CCOCC2)no1 (single isomer, unassigned) | Leishmania infantum | parasite growth |  | intracellular, amastigote | IC50 | > 64 µM |
| CN(c1ccc(F)cc1)c1c(-c2ccc(F)cn2)nc2ccccn12 | Leishmania infantum | parasite growth |  | intracellular, amastigote | EC50 | 1.26 µM |
| O=C(N[C@@H](Cc1ccccc1)C(=O)c1cc(-c2ccccc2)no1)[C@H](Cc1ccccc1)NC(=O)N1CCOCC1 (mixture of isomers) | Leishmania infantum | parasite growth |  | intracellular, amastigote | IC50 | > 64 µM |
| CC1(c2ccccc2O)Nn2c(nc(-c3ccc(Cl)cc3)c(C#N)c2=O)N1C(Cc1c[nH]c2ccccc12)C(=O)O (stereo not drawn) | Streptococcus pyogenes | microbial growth | ATCC19615 | 15 µg/mL, 24 h | inhibition zone | 32 mm |
| O=C(O)CN1C(=O)/C(=C/c2ccc(-c3ccc(N(c4ccccc4)c4ccccc4)cc3)cc2)SC1=S | Streptococcus mutans | microbial killing, broth dilution | ATCC25175 |  | MBC | > 1000 µg/mL |
| CCOC(=O)C1=C(C)N2NC(C)(c3ccccc3O)N(C(Cc3c[nH]c4ccccc34)C(=O)O)C2=NC1c1ccc(Cl)cc1 (stereo not drawn) | Streptococcus pyogenes | microbial growth | ATCC19615 | 15 µg/mL, 24 h | inhibition zone | 31 mm |
| O=C1NC(=S)S/C1=C\c1c2ccccc2c(-c2ccc(N(c3ccccc3)c3ccccc3)cc2)c2ccccc12 | Streptococcus pyogenes | microbial killing, broth dilution | ATCC19615 |  | MBC | > 1000 µg/mL |
| CC(C(=O)O)N1c2nc(-c3ccc(Cl)cc3)c(C#N)c(=O)n2NC1(C)c1ccccc1O (stereo not drawn) | Streptococcus pyogenes | microbial growth | ATCC19615 | 10 µg/mL, 24 h | inhibition zone | 16 mm |
| c1ccc(-c2nc3n(c2-c2ccncc2)CCC3)nc1 | Leishmania infantum | parasite growth |  | 5 days, intracellular, amastigote | EC50 | > 63.1 µM |
| COc1cc(OC)c(OC)cc1C=C1Oc2ccccc2C1=O | Streptococcus mutans | microbial growth | UA159 | 50 µM | inhibition | 30% |
